The list is not random: actives were taken first. Their share in the collection is about 2.3%.
HNF4A DNA FP: change in binding of human HNF4A to DNA, primary screen, biochemical, fluorescence polarization, FITC-DNA | Hepatocyte nuclear factor 4-alpha (Homo sapiens), P41235 | 1 h | activity change, % at 10 µM | 0.3% of 360,000 active; in the data active means activity change above about 30%, passing the limit was not always enough
Myeloid diff MLP: induction of myeloid progenitor differentiation, primary screen, cell-based, flow cytometry, MLPCN library; calls only at 10 µM; AID 624256, 2012; 1% of 360,000 active; ER-HoxA9 myeloid progenitors, lysozyme-GFP differentiation;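 active means normalized GFP-positive differentiation at or above the plate's own cutoff, the solvent-only control mean plus 3 SD; inconclusive means no clear call, values can overlap the other calls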;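 further: cells exposed to compound for four days before flow analysis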
Rpn11 block: Rpn11 (PSMD14) deubiquitinase inhibitors, primary screen, biochemical, fluorescence polarization, uHTS | human 26S proteasome, Ub4-pepOG fluorescence polarization; 20S core pre-blocked with epoxomicin | AID 588493, 2011 | 0.59% of 360,000 active | inhibition, % at 20 µM;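 active means inhibition at 20 µM, scaled to each plate's controls, above about 33%, limit read from the data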
Target sequence (O00487 whole entry, looked up): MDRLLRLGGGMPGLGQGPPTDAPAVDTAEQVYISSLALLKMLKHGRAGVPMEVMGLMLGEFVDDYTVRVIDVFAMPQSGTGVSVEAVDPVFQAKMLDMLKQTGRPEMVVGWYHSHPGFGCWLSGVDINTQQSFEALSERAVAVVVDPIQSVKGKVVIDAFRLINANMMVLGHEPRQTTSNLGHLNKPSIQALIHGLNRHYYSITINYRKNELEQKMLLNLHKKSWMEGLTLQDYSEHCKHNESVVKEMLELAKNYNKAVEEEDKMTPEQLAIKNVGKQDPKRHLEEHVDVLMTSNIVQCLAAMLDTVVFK
TPT1 inhibitor: Candida albicans TPT1 enzyme inhibitors, primary screen, biochemical, fluorescence polarization | tRNA 2'-phosphotransferase TPT1 (Candida albicans SC5314) | recombinant caTPT1, FP RNA substrate dephosphorylation | inhibition, % at 5 µM | 0.81% of 300,000 active | AID 1962, 2009;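 active means inhibition above the mean of all tested compounds plus 3 SD, set per screening campaign, cut at about 24% in these data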
CSN inh: inhibitors of CSN-mediated cullin deneddylation, primary screen, biochemical, fluorescence polarization, uHTS | 0.38% of 360,000 active | Purified CSN, SCF-Nedd8-OG deneddylation | inhibition, % at 12.5 µM | COP9 signalosome complex subunit 5 (Homo sapiens), Q92905;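 active means pattern-corrected inhibition above about 35%, with an unprinted fluorescence ratio check between 0.5 and 1.5, limit read from the data, passing the limit was not always enough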
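test system = HEK293T-derived human Csn5 enzyme | amount = 0.24 nM Csn5 enzyme, final concentration | medium = Tris/NaCl/DTT buffer, pH 7.5 | schedule = 90 min reaction at room temperature | signal = FP | evaluation = inhibition of Csn5 cleavage, % | compound dosing = single dose of 12.5 µM compound with 0.25% DMSO | probe or stimulus = 10 nM SCFSkp2-Nedd8OG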
caTPT1 confirm: Candida albicans TPT1 inhibitors, confirmation, biochemical, fluorescence polarization, triplicate; shares compounds with TPT1 inhibitor; inhibition, % at 5 µM; 74% of 2,400 active; recombinant caTPT1, RNase T1 coupled;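 active means inhibition above the primary screen limit, the mean inhibition of all tested compounds plus 3 SD, cut at about 25% in these data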
RNase T1 inh: RNase T1 inhibitors, counter-screen for TPT1 inhibitor project, biochemical, fluorescence polarization; RNase T1 cleavage, 1536-well; inhibition, % at 5 µM; shares compounds with TPT1 inhibitor; 83% of 2,400 active;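 active means inhibition above the solvent-only control well mean plus 3 SD, limit set per screening run, cut at about 23% in these data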;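 further: inhibitors block cleavage so intact labeled substrate keeps polarization high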
Target sequence (P00651 whole entry, looked up): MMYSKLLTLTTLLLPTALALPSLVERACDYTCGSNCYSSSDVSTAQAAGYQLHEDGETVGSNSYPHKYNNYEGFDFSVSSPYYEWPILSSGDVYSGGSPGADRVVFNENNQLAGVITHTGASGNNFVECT
Hits are given with their value; i = inactive; ? = inconclusive; nt = not tested or not shown; + = active, no number.

SMILES	HNF4A DNA FP	Myeloid diff MLP	Rpn11 block	TPT1 inhibitor	CSN inh	caTPT1 confirm	RNase T1 inh
COc1ccc2nc(-c3ccccc3)[nH]c(=O)c2c1	i	i	i	nt	i	nt	nt
Cc1cccc(NC(=O)c2ccc(NCCc3ccccc3)c([N+](=O)[O-])c2)c1	i	i	nt	46.1	89.4	110.6	132.5
Nc1c(C(=O)N/N=C/c2ccccc2Cl)oc2nc(-c3ccccc3)cc(-c3ccco3)c12	i	i	nt	71.5	i	91.6	95.5
Cc1ccc(NC(=O)c2cc(Cl)ccc2[N+](=O)[O-])cc1C	i	i	i	i	i	nt	nt
CC(C)N1CCc2c(sc(NC(=O)Cc3ccccc3)c2C(N)=O)C1	i	i	i	i	i	nt	nt
COc1cc(OC)c(C(=O)OCC(=O)NCCc2ccccc2)cc1OC	i	i	i	71.6	i	i	i
Cc1cc(O)c2c(c1)C(=O)c1cc(O)cc(O)c1C2=O	i	i	i	26.7	i	43.9	60.5
CCCN(C)C1CN(Cc2cn(Cc3ccc(F)cc3)nn2)S(=O)(=O)C1 (stereo unspecified)	i	i	nt	nt	i	nt	nt
O=C1N(S(=O)(=O)c2ccccc2F)C(=O)C2(CCCC2)N1S(=O)(=O)c1ccccc1F	i	i	i	i	i	nt	nt
Cc1nnc(NC(=O)c2ccc(Br)o2)s1	i	i	i	i	i	nt	nt
CCOC(=O)CC1(C)Oc2cc(Cl)ccc2N1S(=O)(=O)c1ccc(C)cc1 (stereo unspecified)	i	i	nt	nt	i	nt	nt
N#Cc1c(N)n(CCNC(=O)c2ccc(Cl)cc2)c2nc3ccccc3nc12	i	i	i	26.5	i	i	29.9
Cc1cc(-n2cnnn2)cc(C)c1S(=O)(=O)NCCOc1ccccc1	i	i	i	i	i	nt	nt
COc1ccc(C(=O)C2CCCN(Cc3ccc4nonc4c3)C2)cc1F (stereo unspecified)	i	i	i	i	i	nt	nt
COc1cc(/C=C/C(=O)c2c(O)cc(C)oc2=O)cc(OC)c1O	i	i	i	37	i	i	i
Cc1ccc(OCCn2cc(C=O)c3ccccc32)cc1	i	i	i	i	i	nt	nt
Cc1ccnc(N/C=C(\C#N)c2nc(-c3cccc(Br)c3)cs2)c1	i	+	nt	29.5	i	26.4	40.4
CCN(CC)C(=O)c1ccc(Oc2ccc([N+](=O)[O-])cc2Cl)cc1	i	i	i	44.0	i	i	i
CC(=O)Nc1cccc(-c2csc(C(C)(O)c3ccc(F)c(F)c3)n2)c1 (stereo unspecified)	i	i	i	nt	i	nt	nt
C[C@H](CO)N1C[C@H](C)[C@@H](CN(C)C(=O)Nc2ccccc2)Oc2cc(Br)ccc2S1(=O)=O	i	i	i	nt	i	nt	nt
Cc1ccc(Nc2nc(N)nc(N)c2N=O)cc1Cl	i	?	nt	nt	i	nt	nt
CCN(CC)c1ccc2cc(-c3nnc(-c4ccccc4)o3)c(=O)oc2c1	i	+	i	117.1	i	122.2	114.9
Cc1[nH]c2ccccc2c1/C=N/NC(=S)NC(C)C	i	+	i	25.4	i	38.8	44.9
CC(C)(C)NC(=O)C1N(c2cccnc2)C(=O)C2C(C(=O)Nc3ccccc3F)C3(C)C=CC21O3 (stereo unspecified)	i	i	i	73	i	i	i
COc1ccc(C(NC(=O)C2CCN(CCOc3ccc(Cl)cc3Cl)CC2)c2cccs2)cc1 (stereo unspecified)	i	i	i	nt	i	nt	nt
Cc1ccc(C(=O)NCCn2c(N)c(C#N)c3nc4ccccc4nc32)cc1	i	+	i	35.9	i	49.4	55.0
COc1cccc(C2CCCCN2Cc2nc(-c3ccc(C)o3)oc2C)c1 (stereo unspecified)	i	i	i	27	i	31	41
O=C1NC2(CCCCC2)C(=O)N1/N=C/c1ccccc1Br	i	i	i	i	i	nt	nt
COCCNCC(=O)Nc1ccc(OC(F)(F)F)cc1	i	i	i	61.6	i	i	i

Screens from PubChem.
